Results taken from article PMC7816766 (Journal of Medicinal Chemistry, 2020).

Legend:
STAT5:STAT5 homodimers = assay type: biochemical; settings: 10 µM, MGFe probe (Fig. S6)
MDA-MB-468 cells = assay: CyQuant cell viability assay, MDA-MB-468; assay type: cell-based; settings: Homo sapiens, MDA-MB-468, 72 h, read-out: Cell viability EC50 MDA-MB-468
Outline: (§1)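 Cells in 96-well plates were treated with test compound over a range of concentrations for 72 h, then assayed with CyQuant. Viability was normalised to control as % and plotted against concentration to derive EC50. Media: MCF-10A in DMEM/F12 with 5% horse serum, EGF, insulin and hydrocortisone; other lines in DMEM with 10% heat-inactivated FBS.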

STAT1:STAT1 homodimers = molecular target: T1, STAT1:STAT1 homodimers (Mus musculus, UniProt P42225); assay type: biochemical; settings: 10 µM, MGFe probe (Fig. S6)
T1 sequence (P42225 2-749 limits assumed): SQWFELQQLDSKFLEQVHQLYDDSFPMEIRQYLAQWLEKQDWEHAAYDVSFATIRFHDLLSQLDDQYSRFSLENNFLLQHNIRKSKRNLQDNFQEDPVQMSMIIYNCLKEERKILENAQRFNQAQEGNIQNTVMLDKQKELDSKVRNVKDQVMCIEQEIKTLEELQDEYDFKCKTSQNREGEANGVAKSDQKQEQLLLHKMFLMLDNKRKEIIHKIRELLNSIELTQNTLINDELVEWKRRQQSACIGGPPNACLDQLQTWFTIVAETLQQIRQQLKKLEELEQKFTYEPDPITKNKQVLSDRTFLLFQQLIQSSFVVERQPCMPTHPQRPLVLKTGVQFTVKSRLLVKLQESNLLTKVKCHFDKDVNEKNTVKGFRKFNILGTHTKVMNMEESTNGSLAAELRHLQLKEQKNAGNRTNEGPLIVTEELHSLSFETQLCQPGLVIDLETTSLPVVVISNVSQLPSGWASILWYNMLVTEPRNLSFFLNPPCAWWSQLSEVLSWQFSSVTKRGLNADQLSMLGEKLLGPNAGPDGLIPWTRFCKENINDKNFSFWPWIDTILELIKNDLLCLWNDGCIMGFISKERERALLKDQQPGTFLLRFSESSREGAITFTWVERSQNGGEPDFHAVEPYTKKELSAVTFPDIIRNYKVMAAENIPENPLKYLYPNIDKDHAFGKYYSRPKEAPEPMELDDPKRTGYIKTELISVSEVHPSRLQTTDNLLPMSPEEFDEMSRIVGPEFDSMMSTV

MCF-10A cells = assay: CyQuant cell viability assay, MCF-10A; assay type: cell-based; settings: Homo sapiens, 72 h, read-out: Cell viability EC50 MCF-10A
Outline: as §1

[1] = system: MDA-MB-231 and MDA-MB-468 cells; assay: Induction of apoptosis, PARP cleavage by Western blotting; assay type: cell-based, human; settings: 1 or 3 μM, 3–24 h
[2] = system: human breast cancer cells; assay: Combination treatment with docetaxel or cisplatin, CyQuant assay; assay type: cell-based; settings: 1 μM 7g for 6 h, then 0–100 nM docetaxel or 0–20 μM cisplatin, 72 h
[3] = system: c-Myc, VEGF, Bcl-2, survivin; assay: Immunoblotting for STAT3 target gene expression in MDA-MB-231 cells; assay type: cell-based, human; settings: 1 or 3 μM, 3–24 h
Outline: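 MDA-MB-231 cells were treated with 1 or 3 μM test compound for 3–24 h; controls received 0.05% DMSO. Whole-cell lysates were prepared in RIPA buffer. Equal total protein was run on SDS-PAGE and immunoblotted for c-Myc, Bcl-2, VEGF and survivin, with tubulin as loading control. Results came from two to three independent determinations.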

[4] = system: EGFR, JAK2, Src, AKT and ERK1/2; assay: Immunoblotting for nonspecific effects in MDA-MB-231 cells; assay type: cell-based, human; settings: 1 or 3 μM
[5] = system: MDA-MB-231 or MDA-MB-468 cells; assay: Cell viability/growth of breast cancer cells harboring active STAT3; assay type: cell-based, human; settings: at 1 μM or less
pY705STAT3 = assay: Immunoblotting for pY705STAT3 in treated breast cancer cells; assay type: cell-based, human; settings: 1–5 μM, 0–24 h (BBI-608 0.5–5 μM, 2–3 h)
Outline: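 Controls received 0.05% DMSO. Equal-protein RIPA whole-cell lysates were immunoblotted for pY705STAT3, STAT3 and tubulin. Results came from two to three independent determinations.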

[6] = system: STAT3 DNA-binding activity in MDA-MB-468 cells; assay: Constitutive STAT3 DNA-binding activity in treated breast cancer cells; assay type: cell-based, human
Outline: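 MDA-MB-468 cells were treated with 5 μM test compound for 1–3 h; controls received 0.05% DMSO. Nuclear extracts of equal total protein were incubated with 33P-labelled hSIE probe (c-fos m67 variant) for 30 min at 30 °C. STAT3:DNA complexes were then resolved by EMSA. Results came from two to three independent determinations.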

Human HLM MetID study = assay type: in vitro ADME; settings: preliminary results
MDA-MB-231 cells = assay: Clonogenic; assay type: cell-based, human; settings: treated once
Outline: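 Cells were seeded as single-cell cultures at 250 cells per well. They were treated once the next day with test compound at 0–1 μM and cultured until large colonies were visible. Colonies were stained with crystal violet for 4 h and photographed. Data came from three independent determinations.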

MCF-7 cells = assay: CyQuant cell viability assay, MCF-7; assay type: cell-based, human
Outline: as §1

STAT3 = STAT3 (Mus musculus, UniProt P42227); assay type: biochemical; settings: up to 10 μM
Sequence of STAT3 (P42227 2-770 limits assumed): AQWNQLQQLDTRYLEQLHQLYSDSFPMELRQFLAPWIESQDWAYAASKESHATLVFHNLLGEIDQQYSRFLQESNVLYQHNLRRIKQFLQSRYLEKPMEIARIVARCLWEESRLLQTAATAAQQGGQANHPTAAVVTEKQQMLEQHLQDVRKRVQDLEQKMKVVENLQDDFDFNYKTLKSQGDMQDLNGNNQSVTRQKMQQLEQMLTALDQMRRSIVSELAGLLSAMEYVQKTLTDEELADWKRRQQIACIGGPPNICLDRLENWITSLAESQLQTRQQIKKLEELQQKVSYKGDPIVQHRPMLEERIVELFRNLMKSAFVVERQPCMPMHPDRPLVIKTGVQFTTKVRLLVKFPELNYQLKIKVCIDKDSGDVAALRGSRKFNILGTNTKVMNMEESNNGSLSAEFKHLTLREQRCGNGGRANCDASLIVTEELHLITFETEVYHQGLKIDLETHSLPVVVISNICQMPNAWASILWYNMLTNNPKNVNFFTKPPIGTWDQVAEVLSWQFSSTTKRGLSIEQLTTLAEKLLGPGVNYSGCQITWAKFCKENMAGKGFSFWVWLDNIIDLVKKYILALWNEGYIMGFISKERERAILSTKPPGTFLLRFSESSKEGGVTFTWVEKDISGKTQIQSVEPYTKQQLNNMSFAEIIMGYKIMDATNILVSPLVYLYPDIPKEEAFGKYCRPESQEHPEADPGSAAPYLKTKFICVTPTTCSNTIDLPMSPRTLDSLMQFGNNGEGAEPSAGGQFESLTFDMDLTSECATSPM

SMILES: COC(=O)c1ccc(N(Cc2ccc(C3CCCCC3)cc2)C(=O)[C@H]2CCN2S(=O)(=O)c2c(F)c(F)c(F)c(F)c2F)cc1O [Compound 7a]
- effect on DNA-binding activity of STAT5:STAT5 homodimers (STAT5:STAT5 homodimers): minimal effect
- EC50 (MDA-MB-468 cells): 2.5 µM
- effect on DNA-binding activity of STAT1:STAT1 homodimers (STAT1:STAT1 homodimers): minimal effect
- EC50 (MCF-10A cells): 4.3 µM

SMILES: O=C1OCc2cc(N(Cc3ccc(C4CCCCC4)cn3)C(=O)[C@H]3CCN3S(=O)(=O)c3c(F)c(F)c(F)c(F)c3F)ccc21 [Compound 7g]
- PARP cleavage [1]: induced poly (ADP-ribose) polymerase (PARP) cleavage
- response to combined treatment with docetaxel or cisplatin [2]: strong shift of the dose–response curves to the left indicative of an enhanced response
- expression of STAT3 target genes c-Myc, VEGF, Bcl-2, survivin [3]: inhibited the expression
- effect on tyrosine kinases EGFR, JAK2, Src, or AKT and ERK1/2 [4]: no measurable effect
- viability, anchorage-dependent and independent growth, and colony formation [5]: strongly inhibited
- pY705STAT3 in breast cancer cells (pY705STAT3): inhibited pY705STAT3 in dose- and time-dependent manner
- earliest time of inhibition of STAT3 DNA-binding activity in cells ([6]; MDA-MB-468): 5 min
- constitutive STAT3 DNA-binding activity in cells ([6]; cells treated with 1–5 μM (BBI-608 0.5–5 μM, 2–3 h)): inhibited to variable degrees
- species found in HLM MetID study (Human HLM MetID study): both the parent compound and its hydroxy-acid metabolite
- inhibition of colony formation (MDA-MB-231 cells; 0.5 μM): significant inhibition of colony formation
- inhibition of colony formation (MDA-MB-231 cells; 1 μM): complete inhibition of colony formation

SMILES: COc1ccc(S(=O)(=O)Nc2cc(-c3c(O)ccc4ccccc34)c(O)c3ccccc23)cc1 [Compound C188-9]
- stronger activity against MCF-7 than MDA-MB-231 (MCF-7 cells): 2 fold
- direct effect on STAT3 activity in the DNA-binding assay/EMSA (STAT3): minimal direct effect
